The values that follow come from PubChem BioAssay AID822 (SRMLSC, 2007).

Calls of active or inactive are those of the source.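 Rule for the calls: active = half-maximal effective dose for blocking growth of human endothelial cells at most 100 µM; inactive = the rest.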

The assay concerns HUVEC proliferation, viability ATP luminescence. As to the kind of experiment: HUVEC proliferation inhibition, dose response, cell-based, ATP luminescence (AID 822).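 Note: cells exposed to compound for 72 h before the ATP read.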 Put shortly: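 Material: HUVEC. Input: 1250 cells per well. Medium: endothelial basal medium (EBM) with 2% fetal bovine serum, collagen-coated wells. Compound: 0.039–20 µM, 0.2% DMSO. Times: compound treatment 72 h, 37 °C. Technique: CellTiter-Glo ATP luminescence. Read-out basis: % viability and fitted EC50. Format: collagen-coated multiwell plates.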
Take `CC(=O)Nc1ccc(S(=O)(=O)NC2=C(N3CCN(c4ccc(F)cc4)CC3)C(=O)c3ccccc3C2=O)cc1`: the concentration giving a half-maximal response (EC50) was 2.38 µM.

For `Nc1nc(Nc2cccc3ccccc23)nc(C2CCCC2=O)n1` (stereo unspecified), the EC50 is 11.4 µM.

`O=C(COc1ccc(Cl)cc1)Nc1ccccc1C(=O)NCc1ccco1`: the EC50 is 16.4 µM.

For `COC(=O)C1=C(O)/C(=C\c2ccc(CNC(=O)C(=O)Nc3ccc(C)c(C)c3)o2)N=C1C`, the EC50 was 13.3 µM.

With `Cc1ccc(C(=O)Nc2ncc(Cc3ccc(F)cc3)s2)o1`, the EC50 is 0.277 µM.

For the compound `O=c1[nH]c2ccccc2n1C1CCN(CCCC(c2ccc(F)cc2)c2ccc(F)cc2)CC1`, the EC50 is 2.71 µM.

On to `CCn1c(SCC(N)=O)nnc1-c1ccc2[nH]c(C)c(C)c2c1`, for which the EC50 was > 10 µM (inactive).

`CN1CCN(Cc2cc(COCc3ccccc3)c3cccnc3c2O)CC1`: the EC50 is 6.08 µM.

For the compound `CCOc1cc(/C=C\c2[nH]c(=O)[nH]c(=O)c2[N+](=O)[O-])ccc1OC(C)CC` (stereo unspecified), the EC50 was 4.12 µM.

On to `COc1ccc(NC(=O)c2cc3n(n2)C(C(F)(F)F)CC(c2ccc(OC)cc2)N3)cc1` (stereo unspecified), for which the EC50 is 9.91 µM.

As to `CCc1ccc(-c2nc(CN3CCC(C(=O)N4CCN(c5ccccn5)CC4)CC3)c(C)o2)cc1`, the EC50 is 14.2 µM.

For `O=C(COC(=O)c1cccnc1Nc1cccc(C(F)(F)F)c1)NCc1ccc2c(c1)OCO2`, the EC50 is 13.5 µM.

Turning to `N#Cc1nc(-c2ccc(OCc3ccccc3Cl)cc2)oc1NCCCn1ccnc1`, the EC50 is 2.55 µM.

Regarding `CCOc1cc(N2CCOCC2)c(OCC)cc1NC(=O)COc1cccc2cccnc12`, the EC50 was 14.9 µM.

`Nc1c(C(=O)NCc2ccc(F)cc2)c2nc3ccccc3nc2n1CCCN1CCOCC1`: the EC50 was 10.4 µM.

In the case of `CC1(C)Cc2c(C#N)c(N3CCN(C(=O)c4ccco4)CC3)nc(Cc3ccccc3)c2CO1`, the EC50 is 7.74 µM.

Consider `COc1ccc(S(=O)(=O)Nc2ccc(O)c3ccccc23)cc1`, for which the EC50 was 2.45 µM.

Take `CCOC(=O)N1CCC(c2cc(=O)n3[nH]c(C)c(-c4ccc(F)cc4)c3n2)CC1`: the EC50 was 6.46 µM.

As for `CC1CCN(S(=O)(=O)c2ccc(NC(=O)Cn3nnc(-c4ccccc4F)n3)cc2)CC1`, the EC50 was 6.62 µM.

As for `CC1=CC(C)(C)N2C(=O)C3(C(C#N)=C(N)Oc4cc(O)ccc43)c3c(C)c(C)cc1c32` (stereo unspecified), the EC50 was 6.14 µM.

In the case of `CCCCC[n+]1ccn(C2=C([O-])c3ccccc3C(=O)/C2=N\S(=O)(=O)c2ccccc2)c1`, the EC50 is 6.1 µM.

Take `COc1ccc(-c2cc(C(=O)Nc3cc(C)n(Cc4ccc(Cl)cc4)n3)no2)cc1OC`: the EC50 was 9.64 µM.

For the compound `O=S1(=O)C=C(Sc2nnc(-c3ccccc3)o2)c2ccccc21`, the EC50 was 4.25 µM.

In the case of `COC(=O)Nc1ccc(S(=O)(=O)N2c3ccccc3CCC2C)cc1` (stereo unspecified), the EC50 was 9.54 µM.

With `CC(C)COC(=O)c1ccc2c(c1O)C(=O)c1ccccc1C2=O`, the 50% effective concentration (EC50) was 3.11 µM.

On to `N#Cc1nc(COc2ccc(-c3ccccc3)cc2)oc1NCCCN1CCOCC1`, for which the EC50 was 10.6 µM.

Take `c1ccc(-c2nc3nonc3nc2-c2ccccc2)cc1`: the EC50 was 3.46 µM.

As to `CCN(CC)CC(=O)Nc1ccc(-c2nc3cc(NC(=O)CN(CC)CC)ccc3o2)cc1`, the EC50 is > 10 µM (inactive).

Take `O=C(CSc1nnc(-c2ccccc2O)o1)Oc1ccc(OCc2ccccc2)cc1`: the EC50 was 10.1 µM.

`Cn1c(=O)c2c(nc(Oc3ccc4c(c3)OCO4)n2Cc2ccc(Cl)cc2)n(C)c1=O`: the EC50 was 5.33 µM.

In the case of `CCCCC(=O)O[C@H]1CC[C@H]2[C@@H]3CCc4cc(O)ccc4[C@H]3CC[C@]12C`, the EC50 is 7.16 µM.

Consider `CCOC(=O)c1sc2nc(C(C)C)c3c(c2c1N)CC(C)(C)OC3`, for which the EC50 is 20.8 µM.

`COC(=O)/C(=C\Nc1ccc(Cl)cc1Cl)NC(=O)c1ccc(Cl)cc1Cl`: the EC50 is 7.64 µM.

With `COc1ccc(OC)c(CCNC(=O)Cn2sc3nc(C)cc(C)c3c2=O)c1`, the EC50 is 12.1 µM.

For `CCOC(=O)C(C(C)=O)c1c(Br)c(O)c(O)c2c(C(=O)c3ccc(C)cc3)coc12` (stereo unspecified), the EC50 was 7.17 µM.

For `N#Cc1c(NCCN)nc(NCc2ccccc2)c2c1CCN(Cc1ccccc1)C2`, the EC50 is 13.3 µM.

The EC50 is the concentration giving half of the maximal effect.
